Results from ChEMBL document CHEMBL4819144, “Structure-activity relationships of pyrimidine nucleotides containing a 5'-α,β-methylene diphosphonate at the P2Y6 receptor” (Bioorg Med Chem Lett, 2021).
pEC50, pIC50: −log10 of the molar value. Blank lines part the entries; values can stand above or below the molecule they belong to.

Legend:
[1] = molecular target: T1, P2Y purinoceptor 6 (Homo sapiens, UniProt Q15077); assay: Agonist activity at human P2Y6R expressed in 1321N1 cells assessed as calcium mobilization measured by microplate reader method; type: functional, cell-based
[2] = molecular target: D(3) dopamine receptor (Homo sapiens) (UniProt P35462); assay: Displacement of [3H]-N-methylspiperone from dopamine D3 receptor (unknown origin) at 10 uM relative to control
[3] = molecular target: T1, P2Y purinoceptor 6; assay: Agonist activity at human P2Y6R expressed in 1321N1 cells assessed as calcium mobilization at 3 uM measured by microplate reader method relative to control; type: functional, cell-based
In short: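 Human P2Y6R stably expressed in 1321N1 astrocytoma cells; fluorescence-based (FLIPR) Ca2+ mobilization read-out; agonist tested at a single 3 µM concentration and expressed as % activation.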

[4] = molecular target: T2, 5'-nucleotidase (Rattus norvegicus, UniProt P21588); assay: Inhibition of rat CD73 using [3H]-AMP as substrate by radiometric assay
T2 sequence (P21588 whole entry): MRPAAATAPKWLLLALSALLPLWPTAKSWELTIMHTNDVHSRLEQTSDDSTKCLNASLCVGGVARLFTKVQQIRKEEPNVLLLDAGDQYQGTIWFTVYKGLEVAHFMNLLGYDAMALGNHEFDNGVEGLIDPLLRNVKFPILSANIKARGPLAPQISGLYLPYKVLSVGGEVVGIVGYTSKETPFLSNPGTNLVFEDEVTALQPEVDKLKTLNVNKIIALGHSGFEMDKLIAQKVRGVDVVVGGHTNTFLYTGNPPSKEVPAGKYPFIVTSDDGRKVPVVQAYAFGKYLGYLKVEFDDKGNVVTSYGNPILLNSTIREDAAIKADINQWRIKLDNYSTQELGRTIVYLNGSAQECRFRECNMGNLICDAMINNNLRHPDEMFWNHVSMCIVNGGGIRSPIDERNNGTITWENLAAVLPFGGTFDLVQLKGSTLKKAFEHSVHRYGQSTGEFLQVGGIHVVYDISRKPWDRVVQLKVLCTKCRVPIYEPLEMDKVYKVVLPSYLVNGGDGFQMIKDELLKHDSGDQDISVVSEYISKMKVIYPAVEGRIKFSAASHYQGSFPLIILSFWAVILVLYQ

[5] = molecular target: T1, P2Y purinoceptor 6; assay: Agonist activity at human P2Y6R expressed in 1321N1 cells by PLC assay; details: dose 3.0 µM, time 30.0 min
[6] = molecular target: T3, P2Y purinoceptor 14 (Homo sapiens, UniProt Q15391); assay: Binding affinity to human P2Y14 expressed in CHO cells; type: cell-based
T3 sequence (Q15391 whole entry): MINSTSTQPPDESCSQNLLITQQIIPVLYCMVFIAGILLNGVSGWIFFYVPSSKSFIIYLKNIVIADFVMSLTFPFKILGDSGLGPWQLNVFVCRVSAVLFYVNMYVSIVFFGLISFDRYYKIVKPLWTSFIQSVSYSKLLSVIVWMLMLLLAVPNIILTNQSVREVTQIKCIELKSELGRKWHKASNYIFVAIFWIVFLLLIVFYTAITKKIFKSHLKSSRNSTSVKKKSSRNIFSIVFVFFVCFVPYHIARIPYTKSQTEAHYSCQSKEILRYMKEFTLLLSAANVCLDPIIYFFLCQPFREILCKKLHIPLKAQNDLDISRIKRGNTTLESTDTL
In short: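 Whole CHO cells stably expressing human P2Y14R; a fluorescent antagonist serves as tracer and binding is read by flow cytometry; IC50 from inhibition of tracer binding.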

[7] = molecular target: T1, P2Y purinoceptor 6; assay: Agonist activity at human P2Y6R expressed in 1321N1 cells assessed as calcium mobilization measured by FLIPR method; type: functional, cell-based
[8] = species: Homo sapiens; assay: Selectivity ratio of IC50 for human P2Y14 expressed in CHO cells to EC50 for human P2Y6R expressed in 1321N1 cells; type: cell-based
In short: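 The ratio divides the hP2Y14R IC50 by the hP2Y6R EC50. The IC50 comes from flow-cytometric displacement of a fluorescent antagonist tracer in whole hP2Y14R-CHO cells.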

[9] = molecular target: T3, P2Y purinoceptor 14; assay: Agonist activity at human P2Y14 expressed in CHO cells
[10] = molecular target: Sigma non-opioid intracellular receptor 1 (Homo sapiens) (UniProt Q99720); assay: Displacement of [3H]-Pentazocine from sigma-1 receptor (unknown origin) at 10 uM relative to control
Chain of Sigma non-opioid intracellular receptor 1 (Homo sapiens) (Q99720 whole entry): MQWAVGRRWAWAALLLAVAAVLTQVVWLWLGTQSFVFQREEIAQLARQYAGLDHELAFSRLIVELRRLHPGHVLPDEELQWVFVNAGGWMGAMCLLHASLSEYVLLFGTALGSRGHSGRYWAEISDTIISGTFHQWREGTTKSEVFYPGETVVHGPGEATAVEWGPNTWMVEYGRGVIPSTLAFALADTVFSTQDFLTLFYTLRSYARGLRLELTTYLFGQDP

T1 sequence (Q15077 whole entry): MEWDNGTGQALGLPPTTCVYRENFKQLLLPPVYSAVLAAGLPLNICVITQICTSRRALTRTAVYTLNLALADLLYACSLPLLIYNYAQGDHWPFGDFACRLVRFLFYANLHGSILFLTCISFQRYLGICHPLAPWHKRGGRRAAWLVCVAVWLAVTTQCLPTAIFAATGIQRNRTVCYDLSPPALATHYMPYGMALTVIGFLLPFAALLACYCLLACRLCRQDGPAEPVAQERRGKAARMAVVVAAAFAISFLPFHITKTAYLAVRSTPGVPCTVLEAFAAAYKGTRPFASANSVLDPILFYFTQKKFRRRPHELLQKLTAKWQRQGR
Chain of D(3) dopamine receptor (Homo sapiens) (P35462 whole entry): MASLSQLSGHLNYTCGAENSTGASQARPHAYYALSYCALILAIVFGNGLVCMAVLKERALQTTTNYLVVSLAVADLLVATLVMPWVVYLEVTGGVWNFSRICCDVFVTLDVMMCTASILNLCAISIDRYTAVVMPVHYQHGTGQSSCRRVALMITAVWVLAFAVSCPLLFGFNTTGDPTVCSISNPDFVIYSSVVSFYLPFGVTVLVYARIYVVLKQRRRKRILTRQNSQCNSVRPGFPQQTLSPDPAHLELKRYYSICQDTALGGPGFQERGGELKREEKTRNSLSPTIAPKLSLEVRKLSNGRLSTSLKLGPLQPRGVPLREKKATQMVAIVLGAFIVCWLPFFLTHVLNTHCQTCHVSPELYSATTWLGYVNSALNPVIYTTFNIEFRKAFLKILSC

pEC50 [1]: 5.78 | inhibition [2]: 85%
SMILES: COC(=O)c1ccc(CO/N=c2/ccn([C@@H]3O[C@H](COP(=O)(O)CP(=O)(O)O)[C@@H](O)[C@H]3O)c(=O)[nH]2)cc1

pEC50 [1]: 6.10
SMILES: O=c1[nH]/c(=N\OCc2ccccc2)ccn1[C@@H]1O[C@H](COP(=O)(O)OP(=O)(O)O)[C@@H](O)[C@H]1O

Activity [3]: 3%
SMILES: Cc1cn([C@@H]2O[C@H](COP(=O)(O)CP(=O)(O)O)[C@@H](O)[C@H]2O)c(=O)nc1N

Activity [3]: 3.6%
SMILES: Cn1c(=O)n([C@@H]2O[C@H](COP(=O)(O)CP(=O)(O)O)[C@@H](O)[C@H]2O)cc/c1=N/OCc1ccccc1

pEC50 [1]: 6.98
SMILES: O=c1[nH]c(=O)n([C@@H]2O[C@H](COP(=O)(O)CP(=O)(O)O)[C@@H](O)[C@H]2O)cc1Br

Activity [3]: 2.7%
SMILES: CCCn1c(=O)ccn([C@@H]2O[C@H](COP(=O)(O)CP(=O)(O)O)[C@@H](O)[C@H]2O)c1=O

pIC50 [4]: < 6.00
SMILES: O=c1[nH]c(=O)n([C@@H]2O[C@H](COP(=O)(O)CP(=O)(O)O)[C@@H](O)[C@H]2O)cc1F

Activity [3]: 2.4%
SMILES: O=c1ccn([C@@H]2O[C@H](COP(=O)(O)CP(=O)(O)O)[C@@H](O)[C@@H]2O)c(=O)[nH]1

Activity [3]: 3.4%
SMILES: Nc1nc(=O)n([C@@H]2O[C@H](COP(=O)(O)CP(=O)(O)O)[C@@H](O)[C@H]2O)cc1I

Activity [3]: 5.7%
SMILES: Nc1nc(=O)n([C@@H]2O[C@H](COP(=O)(O)CP(=O)(O)O)[C@@H](O)[C@H]2O)cc1F

pEC50 [1]: 7.31 | pIC50 [4]: 6.79
SMILES: O=c1[nH]c(=O)n([C@@H]2O[C@H](COP(=O)(O)CP(=O)(O)O)[C@@H](O)[C@H]2O)cc1I

EC50 [5]: 1990 nM
SMILES: O=c1ccn([C@@H]2O[C@H](COP(=O)(O)CP(=O)(O)O)[C@@H](O)[C@H]2O)c(=S)[nH]1

pEC50 [1]: 6.26 | pIC50 [6]: 4.67 | pEC50 [7]: 6.26 | pIC50 [4]: 7.07
SMILES: O=c1[nH]/c(=N/OCc2ccccc2)c(F)cn1[C@@H]1O[C@H](COP(=O)(O)CP(=O)(O)O)[C@@H](O)[C@H]1O
Ratio IC50/EC50 [8]: 39

pIC50 [6]: < 4.00 | pIC50 [4]: 7.52
SMILES: O=c1[nH]/c(=N\OCc2ccc(C(F)(F)F)cc2)ccn1[C@@H]1O[C@H](COP(=O)(O)CP(=O)(O)O)[C@@H](O)[C@H]1O

Activity [3]: 5.2%
SMILES: O=c1cnn([C@@H]2O[C@H](COP(=O)(O)CP(=O)(O)O)[C@@H](O)[C@H]2O)c(=O)[nH]1

pIC50 [6]: < 4.00
SMILES: O=c1[nH]/c(=N\OCc2ccc(Cl)cc2)ccn1[C@@H]1O[C@H](COP(=O)(O)CP(=O)(O)O)[C@@H](O)[C@H]1O

pIC50 [4]: 6.49
SMILES: Cc1cn([C@@H]2O[C@H](COP(=O)(O)CP(=O)(O)O)[C@@H](O)[C@H]2O)c(=O)[nH]/c1=N/OCc1ccccc1

pEC50 [1]: 5.84 | pIC50 [6]: < 4.00 | pEC50 [7]: 5.84
SMILES: O=c1[nH]/c(=N\OCc2cccc(Cl)c2)ccn1[C@@H]1O[C@H](COP(=O)(O)CP(=O)(O)O)[C@@H](O)[C@H]1O

Activity [3]: 5.3%
SMILES: O=c1ccn([C@@H]2O[C@H](COP(=O)(O)CP(=O)(O)O)[C@@H](O)[C@H]2O)c(=O)n1Cc1ccccc1

pIC50 [4]: 5.74 | pEC50 [9]: 7.96 | EC50 [5]: 339 nM
SMILES: O=c1ccn([C@@H]2O[C@H](COP(=O)(O)CP(=O)(O)O)[C@@H](O)[C@H]2O)c(=O)[nH]1

Activity [3]: 3.5%
SMILES: CCn1c(=O)ccn([C@@H]2O[C@H](COP(=O)(O)CP(=O)(O)O)[C@@H](O)[C@H]2O)c1=O

Activity [3]: 5.7%
SMILES: CCn1c(=O)n([C@@H]2O[C@H](COP(=O)(O)CP(=O)(O)O)[C@@H](O)[C@H]2O)cc/c1=N/OCc1ccccc1

pEC50 [1]: 6.31
SMILES: CO/N=c1/ccn([C@@H]2O[C@H](COP(=O)(O)OP(=O)(O)O)[C@@H](O)[C@H]2O)c(=O)[nH]1

pEC50 [1]: 5.80 | inhibition [10]: 59%
SMILES: O=c1[nH]/c(=N\OCc2ccc(S(F)(F)(F)(F)F)cc2)ccn1[C@@H]1O[C@H](COP(=O)(O)CP(=O)(O)O)[C@@H](O)[C@H]1O

pIC50 [6]: 4.78
SMILES: O=c1[nH]c(=O)n([C@@H]2O[C@H](COP(=O)(O)CP(=O)(O)O)[C@@H](O)[C@H]2O)cc1Cl

pIC50 [4]: 6.95
SMILES: O=c1[nH]/c(=N\OCc2ccccc2)ccn1[C@@H]1O[C@H](COP(=O)(O)CP(=O)(O)O)[C@@H](O)[C@H]1O

pIC50 [4]: 6.59
SMILES: CO/N=c1/ccn([C@@H]2O[C@H](COP(=O)(O)CP(=O)(O)O)[C@@H](O)[C@H]2O)c(=O)[nH]1
